Experimental findings from ChEMBL document CHEMBL2401720, “Synthesis and structure-activity relationship studies of O-biphenyl-3-yl carbamates as peripherally restricted fatty acid amide hydrolase inhibitors” (J Med Chem, 2013) are described below.

Assay [1] relates to Mus musculus. Nature of the assay: In vivo inhibition of FAAH in Swiss Webster mouse liver using [3H]-ethanolamine as substrate at 1 mg/kg, ip after 1 hr by liquid scintillation counting analysis relative to control. It is filed as functional. As to conditions: route intraperitoneal.
In assay [2] the test system is Mus musculus. Nature of the assay: In vivo inhibition of FAAH in ip dosed Swiss Webster mouse brain using [3H]-ethanolamine as substrate after 1 hr by liquid scintillation counting analysis. It is filed as functional.
In assay [3] the test system is Mus musculus. Nature of the assay: In vivo inhibition of FAAH in Swiss Webster mouse brain using [3H]-ethanolamine as substrate at 1 mg/kg, ip after 1 hr by liquid scintillation counting analysis relative to control. It is filed as functional. As to conditions: route intraperitoneal.
Assay [4] relates to Mus musculus. Nature of the assay: In vivo inhibition of FAAH in sc dosed Swiss Webster mouse brain using [3H]-ethanolamine as substrate after 1 hr by liquid scintillation counting analysis. It is filed as functional, organism-based.
Assay [5] relates to Mus musculus. Nature of the assay: In vivo inhibition of FAAH in Swiss Webster mouse brain using [3H]-ethanolamine as substrate at 40 mg/kg, sc after 1 hr by liquid scintillation counting analysis in presence of Abcg2 inhibitor Ko-143. It is filed as functional, organism-based. Also noted: dose 40 mg/kg.
The target of assay [6] is T1, Fatty-acid amide hydrolase 1 (Rattus norvegicus, UniProt P97612).
T1 sequence (P97612 whole entry): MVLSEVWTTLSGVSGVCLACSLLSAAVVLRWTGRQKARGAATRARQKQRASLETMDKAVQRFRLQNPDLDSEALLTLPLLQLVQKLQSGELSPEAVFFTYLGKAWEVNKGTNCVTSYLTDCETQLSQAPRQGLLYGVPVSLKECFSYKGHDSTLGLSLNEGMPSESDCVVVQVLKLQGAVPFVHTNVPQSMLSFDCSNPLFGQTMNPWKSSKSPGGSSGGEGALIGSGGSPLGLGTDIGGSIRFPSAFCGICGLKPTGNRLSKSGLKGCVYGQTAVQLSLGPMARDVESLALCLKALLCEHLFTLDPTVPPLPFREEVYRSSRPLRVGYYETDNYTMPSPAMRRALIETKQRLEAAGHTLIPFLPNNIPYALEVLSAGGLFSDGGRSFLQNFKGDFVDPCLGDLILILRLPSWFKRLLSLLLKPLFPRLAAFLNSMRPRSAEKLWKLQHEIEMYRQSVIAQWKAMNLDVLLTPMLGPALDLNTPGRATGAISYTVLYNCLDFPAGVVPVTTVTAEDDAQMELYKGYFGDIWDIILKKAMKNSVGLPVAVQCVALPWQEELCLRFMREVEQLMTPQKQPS
Nature of the assay: Inhibition of Wistar rat brain FAAH using [3H]-ethanolamine as substrate preincubated for 20 mins followed by substrate addition by liquid scintillation counting analysis. In short, it runs like this:
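FAAH source was the membrane homogenate of Wistar rat brain (50 μg protein). It was preincubated with inhibitor for 20 min at 37°C, then incubated 30 min at 37°C in Tris 50 mM pH 7.5 with 0.05% fatty acid-free BSA, 10 μM anandamide and anandamide[ethanolamine-3H]. The reaction was stopped with chloroform/methanol (1:1), and aqueous-layer radioactivity was counted by liquid scintillation to give IC50.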

The subject of assay [7] is Mus musculus. Nature of the assay: In vivo inhibition of FAAH in Swiss Webster mouse brain using [3H]-ethanolamine as substrate at 75 mg/kg, sc after 1 hr by liquid scintillation counting analysis. The assay is classed as functional, organism-based. Also noted: dose 75 mg/kg.
In assay [8] the test system is Mus musculus. Nature of the assay: In vivo inhibition of FAAH in ip dosed Swiss Webster mouse liver. The assay is classed as functional.
Assay [9] concerns Mus musculus. Nature of the assay: In vivo inhibition of FAAH in ip dosed Swiss Webster mouse peripheral tissue. The assay is classed as functional.
Assay [10] deals with Mus musculus. Nature of the assay: In vivo inhibition of FAAH in Swiss Webster mouse brain using [3H]-ethanolamine as substrate at 25 mg/kg, sc after 1 hr by liquid scintillation counting analysis in presence of Abcg2 inhibitor Ko-143. It is filed as functional, organism-based. On the set-up: dose 25 mg/kg. In short, it runs like this: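 Adult male Swiss-Webster mice (25-30 g) got Ko-143 (15 mg/kg, i.p., in saline/PEG400/Tween80 18:1:1 with 30% DMSO) 20 min before a single s.c. dose of inhibitor in the same vehicle without DMSO. Brain taken 1 h later and homogenate supernatant (1000 × g) assayed: 37°C, 30 min, pH 7.5 Tris, 0.05% BSA, 10 μM anandamide plus [ethanolamine-3H]anandamide, aqueous-phase scintillation counting; mean ± s.e.m., n = 3-4.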

Activity calls are given as the source filed them. The rule behind the calls is not given here.

A word on the inhibition in vivo: it is the drop in the measured response relative to a control, in per cent. The term ED50 denotes the midpoint of the dose-response relation. Lower therefore signals an effect at a small dose. Regarding `NC(=O)c1cccc(-c2cc(O)cc(OC(=O)NC3CCCCC3)c2)c1`, the inhibition in vivo at 1 mg/kg in assay [1] is 89.5%; in assay [3], -4.2%. Besides, in assay [2], the median effective dose (ED50) is 75 mg/kg. In assay [4], the inhibition entry is “Dose-dependent effect”. Moreover, the inhibition entry in [5] is “Active”.

Broadly, the IC50 is the point on the concentration scale where inhibition reaches its midpoint. The low end stands for inhibition by little substance, the high end for a need for much substance. Regarding `CC(O)c1cccc(-c2cc(OC(=O)NC3CCCCC3)ccc2O)c1` (stereo not given), the inhibition in vivo at 1 mg/kg in assay [1] stood at 80.9%; in assay [3], 89.6%. This molecule also yielded a 50% inhibitory concentration (IC50) in [6] of 2 nM.

Take `NC(=O)c1cccc(-c2cc(OC(=O)NC3CCCCC3)ccc2C(=O)O)c1`: the inhibition in vivo at 1 mg/kg in assay [1] was 86.3%; in assay [3], -2.1%. Further, the inhibition entry in assay [4] was “Dose-dependent effect”. For the same molecule, the inhibition entry in assay [5] and in assay [7] was “inactive” throughout.

As for `NC(=O)c1cccc(-c2cc(OC(=O)NC3CCCCC3)ccc2O)c1`, the figures for the inhibition in vivo at 1 mg/kg in assay [1] and in assay [3] were 91.7% and -3%, respectively. Moreover, the median effective dose (ED50) in assay [2] turned out to be 40 mg/kg; in assay [8], 0.2 mg/kg; in [9], 0.2 mg/kg. Moreover, the inhibition entry in [4] was “Dose-dependent effect”. In addition, the inhibition entry in assay [10] is “Active”.
